Here are results for 27 molecules from ChEMBL document CHEMBL1145895, “A new generation of N-aryl-N'-(1-alkyl-2-chloroethyl)ureas as microtubule disrupters: synthesis, antiproliferative activity, and beta-tubulin alkylation kinetics” (J Med Chem, 2003).

A value given as a limit tells only on which side of the number the result lay.

Type in all cases: functional, cell-based
For one test, the system named is L1210. Description: In vitro cytotoxic activity required to inhibit murine lymphocytotic leukemia L1210 cell line. To be noted: Mus musculus. The essentials:
(§1)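 Alamar Blue viability assay. (1-5) × 10³ cells were seeded in RPMI 1640 with 10% bovine calf serum and preincubated 24 h. Increasing drug concentrations from DMSO stocks were added (final DMSO 0.5%) and cells incubated 72 h at 37 °C. Fluorescence read at ex 485/em 590 nm. IC50 is the dose inhibiting growth by 50%, mean of at least three independent determinations.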

For a further test, the system named is B16. Briefly: In vitro cytotoxic activity required to inhibit murine melanoma B16 cell line. Conditions: Mus musculus. The essentials: as §1
Another test has as its system T-24. Description: In vitro cytotoxic activity required to inhibit human bladder carcinoma T24 cell line. The essentials:
as §1

The next test deals with HT-29. Briefly: In vitro cytotoxic activity required to inhibit human colon adenocarcinoma HT-29 cell line. The method in brief:
as §1

The next test has as its system K562. Description: In vitro cytotoxic activity required to inhibit human chronic myelogenous leukemia K-562 cell line. The essentials: as §1
Another test relates to MCF7. Briefly: In vitro cytotoxic activity required to inhibit human estrogen-sensitive breast adenocarcinoma MCF-7 cell line. The method in brief: as §1
The test system of the next test is CHO-TAX 5-6. Briefly: Cytotoxic activity on paclitaxel-resistant CHO-TAX 5-6 cell line expressing mutated tubulin. To be noted: Cricetulus griseus. The method in brief: as §1
The test system of the next test is CHO. Description: Cytotoxic activity on wild type CHO10001 cell line expressing mutated tubulin. To be noted: Cricetulus griseus. The essentials:
as §1

Another test deals with CHO-VV 3-2. Briefly: Cytotoxic activity on colchicine-resistant CHO-VV 3-2 cell line expressing mutated tubulin. To be noted: Cricetulus griseus. The method in brief: as §1

With `CC[C@H](CCl)NC(=O)Nc1ccc(C(C)C)cc1`, the IC50 with L1210 was 14 µM; with B16, 33 µM; in the test with T-24 it was 32 µM; with HT-29 it was 28 µM; with K562 it was 19 µM; with MCF7, 55 µM.

As to `CCC(C)c1ccc(NC(=O)N[C@@H](CC)CCl)cc1` (some centres undefined), the IC50 with L1210 was determined as 12 µM; in the test with B16, 27 µM; in the test on T-24, 38 µM; with HT-29, 28 µM; in the test with K562, 27 µM; with MCF7, 51 µM.

Consider `C[C@@H](CCl)NC(=O)Nc1ccc(C(C)(C)C)cc1`, for which the IC50 with L1210 came out at 12 µM; in the test on CHO-TAX 5-6, 53 µM; in the test on B16, 35 µM; with T-24, 41 µM; with HT-29 it was 48 µM; in the test with CHO it was 56 µM. Besides, the IC50 was found to be 53 µM in the test with CHO-VV 3-2, 47 µM with K562 and 84 µM with MCF7.

With `C[C@@H](CCl)NC(=O)Nc1ccc2c(c1)CCC2`, the IC50 in the test with L1210 was 41 µM; in the test on B16, more than 100 µM; in the test with T-24, 92 µM; in the test with HT-29, more than 100 µM; in the test on K562 it was 91 µM; in the test with MCF7 it was more than 100 µM.

On to `CCC(C)c1ccc(NC(=O)N[C@H](CC)CCl)cc1` (some centres undefined), for which the IC50 was determined as 11 µM in the test on L1210; 20 µM in the test on B16; 28 µM with T-24; 20 µM in the test on HT-29; 19 µM in the test with K562; 38 µM in the test on MCF7.

Take `C[C@H](CCl)NC(=O)Nc1ccc2ccccc2c1`: the IC50 with L1210 came to 1.7 µM; in the test with B16 it was 4.5 µM; with T-24 it was 4 µM; in the test with HT-29, 2.3 µM; in the test on K562 it was 2.3 µM; in the test on MCF7, 6 µM.

As to `O=C(NCCCl)Nc1ccc(I)cc1`, the IC50 in the test with L1210 came to 3.6 µM; with CHO-TAX 5-6, 6.1 µM; in the test with B16, 16 µM; with T-24, 12 µM; in the test with HT-29 it was 6 µM; with CHO, 15 µM. Further, the IC50 in the test on CHO-VV 3-2 is 23 µM; in the test with K562, 6.2 µM; in the test with MCF7, 23 µM.

With `CC(C)c1ccc(NC(=O)NCCCl)cc1`, the IC50 in the test on L1210 came out at 2 µM; with B16, 4.7 µM; in the test on T-24, 3.6 µM; with HT-29, 2.3 µM; in the test with K562, 1.9 µM; in the test on MCF7 it was 4.7 µM.

Consider `CCC(C)c1ccc(NC(=O)NCCCl)cc1` (centres undefined), for which the IC50 in the test with L1210 stood at 2 µM; in the test with B16, 5 µM; in the test on T-24, 3.7 µM; in the test on HT-29 it was 1.8 µM; with K562, 2 µM; with MCF7 it was 5.2 µM.

Turning to `C[C@H](CCl)NC(=O)Nc1ccc(I)cc1`, the IC50 turned out to be 0.8 µM in the test on L1210; 0.7 µM with CHO-TAX 5-6; 2.1 µM with B16; 1.8 µM in the test on T-24; 1.3 µM in the test on HT-29; 2.3 µM in the test with CHO. The IC50 is 4.7 µM in the test with CHO-VV 3-2, 1 µM in the test on K562 and 3.2 µM in the test with MCF7.

On to `C[C@@H](CCl)NC(=O)Nc1ccc(I)cc1`, for which the IC50 with L1210 amounted to 47 µM; with CHO-TAX 5-6, 54 µM; with B16, 93 µM; with T-24, 59 µM; in the test with HT-29, 76 µM; in the test on CHO, 58 µM. For the same molecule, the IC50 was 51 µM in the test with CHO-VV 3-2, 43 µM in the test on K562 and 93 µM in the test with MCF7.

Take `CC[C@@H](CCl)NC(=O)Nc1ccc(C(C)C)cc1`: the IC50 amounted to 24 µM with L1210; 46 µM in the test on B16; 57 µM with T-24; 51 µM in the test with HT-29; 28 µM with K562; 72 µM in the test on MCF7.

Consider `CC(C)c1ccc(NC(=O)N[C@@H](C)CCl)cc1`, for which the IC50 is 28 µM with L1210; 46 µM in the test with B16; 54 µM with T-24; 65 µM in the test with HT-29; 33 µM with K562; more than 100 µM with MCF7.

As for `CC(C)(C)c1ccc(NC(=O)NCCCl)cc1`, the IC50 is 3.3 µM with L1210; 3.1 µM in the test on CHO-TAX 5-6; 8 µM with B16; 6.3 µM in the test with T-24; 4 µM with HT-29; 7.6 µM with CHO. Also, the IC50 is 13 µM with CHO-VV 3-2, 3.6 µM in the test on K562 and 11 µM in the test on MCF7.

Take `CC[C@@H](CCl)NC(=O)Nc1ccc(C(C)(C)C)cc1`: the IC50 came out at 17 µM in the test with L1210; 27 µM in the test on B16; 29 µM in the test with T-24; 24 µM in the test with HT-29; 26 µM in the test on K562; 60 µM with MCF7.

For the molecule `CCC(C)c1ccc(NC(=O)N[C@H](C)CCl)cc1` (some centres undefined), the IC50 with L1210 was 1.7 µM; with B16, 4.2 µM; in the test on T-24, 3.4 µM; in the test with HT-29 it was 1.9 µM; with K562, 2 µM; in the test with MCF7, 4.8 µM.

Regarding `C[C@@H](CCl)NC(=O)Nc1ccc2ccccc2c1`, the IC50 was 20 µM in the test with L1210; more than 100 µM in the test on B16; 71 µM in the test with T-24; 86 µM in the test on HT-29; 63 µM with K562; more than 100 µM with MCF7.

Take `CC[C@H](CCl)NC(=O)Nc1ccc(C(C)(C)C)cc1`: the IC50 turned out to be 17 µM in the test with L1210; 27 µM in the test with B16; 28 µM with T-24; 25 µM in the test on HT-29; 28 µM in the test with K562; 52 µM with MCF7.

As to `CC[C@H](CCl)NC(=O)Nc1ccc(I)cc1`, the IC50 with L1210 is 87 µM; in the test with B16 it was 49 µM; in the test on T-24 it was 46 µM; with HT-29 it was 34 µM; in the test with K562, 31 µM; with MCF7 it was 52 µM.

Consider `C[C@H](CCl)NC(=O)Nc1ccc2c(c1)Cc1ccccc1-2`, for which the IC50 with L1210 was 4.2 µM; in the test on B16, 9.3 µM; in the test with T-24 it was 7.4 µM; with HT-29, 6.6 µM; with K562 it was 5.1 µM; in the test on MCF7, 10 µM.

As for `O=C(NCCCl)Nc1ccc2ccccc2c1`, the IC50 in the test with L1210 stood at 2.9 µM; in the test with B16, 6.3 µM; with HT-29 it was 2.6 µM; with K562, 2.5 µM; in the test on MCF7, 7.3 µM.

Regarding `C[C@H](CCl)NC(=O)Nc1ccc2c(c1)CCC2`, the IC50 worked out at 4.2 µM with L1210; 11 µM in the test on B16; 7.4 µM with T-24; 6.4 µM with HT-29; 5 µM in the test on K562; 11 µM with MCF7.

As for `C[C@@H](CCl)NC(=O)Nc1ccc2c(c1)Cc1ccccc1-2`, the IC50 in the test on L1210 worked out at 17 µM; in the test with B16 it was 30 µM; in the test on T-24, 27 µM; with HT-29, 28 µM; in the test on K562, 19 µM; with MCF7 it was 29 µM.

In the case of `C[C@H](CCl)NC(=O)Nc1ccc(C(C)(C)C)cc1`, the IC50 with L1210 was 3.4 µM; with CHO-TAX 5-6, 3.6 µM; in the test with B16 it was 8.5 µM; with T-24 it was 7 µM; in the test on HT-29, 3.9 µM; in the test with CHO, 8.1 µM. For the same molecule, the IC50 came out at 15 µM in the test on CHO-VV 3-2, 3.8 µM in the test on K562 and 10 µM with MCF7.

Regarding `CC[C@@H](CCl)NC(=O)Nc1ccc(I)cc1`, the IC50 worked out at 90 µM in the test with L1210; 89 µM with B16; 67 µM with T-24; 79 µM with HT-29; 63 µM in the test with K562; 80 µM in the test with MCF7.

As to `CCC(C)c1ccc(NC(=O)N[C@@H](C)CCl)cc1` (some centres undefined), the IC50 turned out to be 18 µM with L1210; 33 µM in the test with B16; 35 µM in the test on T-24; 39 µM in the test on HT-29; 34 µM in the test with K562; 63 µM in the test on MCF7.

With `CC(C)c1ccc(NC(=O)N[C@H](C)CCl)cc1`, the IC50 with L1210 turned out to be 0.9 µM; in the test with B16 it was 2.3 µM; with T-24, 1.9 µM; with HT-29, 1 µM; in the test with K562, 0.9 µM; in the test with MCF7, 2.9 µM.
